ChEMBL document CHEMBL1145544, “Probing distal regions of the A2B adenosine receptor by quantitative structure-activity relationship modeling of known and novel agonists” (J Med Chem, 2008)

Columns and labels:
Adenosine receptor A1 = target: T1, Adenosine receptor A1 (Homo sapiens, UniProt P30542); assay: Displacement of [3H]CCPA from human adenosine A1 receptor expressed in CHO cells; assay type: cell-based
T1 sequence (P30542 whole entry): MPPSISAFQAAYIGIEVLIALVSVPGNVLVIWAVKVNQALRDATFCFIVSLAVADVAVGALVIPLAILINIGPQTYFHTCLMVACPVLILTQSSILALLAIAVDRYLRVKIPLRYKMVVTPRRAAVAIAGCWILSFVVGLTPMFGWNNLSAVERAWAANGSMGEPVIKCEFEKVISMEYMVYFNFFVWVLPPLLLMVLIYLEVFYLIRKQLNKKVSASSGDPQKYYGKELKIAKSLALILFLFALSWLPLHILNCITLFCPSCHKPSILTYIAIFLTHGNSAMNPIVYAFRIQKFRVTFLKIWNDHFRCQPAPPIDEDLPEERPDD

Adenosine receptor A2b = target: T2, Adenosine receptor A2b (Homo sapiens, UniProt P29275); assay: Agonist activity at human adenosine A2B receptor expressed in CHO cells assessed as stimulation of adenylate cyclase; assay type: functional, cell-based
T2 sequence (P29275 whole entry): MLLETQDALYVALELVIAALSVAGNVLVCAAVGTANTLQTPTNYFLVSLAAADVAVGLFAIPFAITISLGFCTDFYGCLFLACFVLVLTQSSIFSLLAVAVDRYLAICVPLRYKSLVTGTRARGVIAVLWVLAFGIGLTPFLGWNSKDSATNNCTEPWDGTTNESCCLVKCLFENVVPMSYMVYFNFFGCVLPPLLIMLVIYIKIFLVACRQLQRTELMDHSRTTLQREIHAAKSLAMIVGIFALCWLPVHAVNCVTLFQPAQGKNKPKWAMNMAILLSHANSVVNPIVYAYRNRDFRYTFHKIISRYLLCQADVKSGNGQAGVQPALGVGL
Outline: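 Stably transfected CHO cells; cAMP accumulation quantified by enzyme immunoassay kit per manufacturer's manual; EC50 derived.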

[1] = target: T3, Adenosine receptor A2b (Homo sapiens) (UniProt P29275); assay: Agonist activity human adenosine A2B receptor expressed in CHO cells assessed as stimulation of adenylate cyclase relative to NECA; assay type: functional, cell-based
T3 sequence (whole entry): T2 sequence (P29275 whole entry)
Outline: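 Stably transfected CHO cells; cAMP accumulation by enzyme immunoassay kit. Relative potency computed as pEC50(compound) minus pEC50(NECA) determined in the same publication.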

Adenosine receptor A2a [2] = target: T4, Adenosine receptor A2a (Homo sapiens, UniProt P29274); assay: Displacement of [3H]CGS-21680 from human adenosine A2A receptor expressed in HEK293 cells at 10 uM; assay type: cell-based
Outline: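 HEK293 membranes expressing receptor; [3H]CGS21680 final 10 nM in 50 mM Tris-HCl pH 7.4, 10 mM MgCl2, 1 h at 25 °C; nonspecific defined by 10 μM NECA; filtration, scintillation counting; percent displacement recorded at single 10 μM concentration.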

Adenosine receptor A2a [3] = target: T4, Adenosine receptor A2a; assay: Displacement of [3H]CGS-21680 from human adenosine A2A receptor expressed in HEK293 cells; assay type: cell-based
[4] = target: T5, Adenosine receptor A1 (Homo sapiens) (UniProt P30542); assay: Displacement of [3H]CCPA from human adenosine A1 receptor expressed in CHO cells at 10 uM; assay type: cell-based
T5 sequence (whole entry): T1 sequence (P30542 whole entry)
Outline: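 CHO membranes expressing receptor; [3H]CCPA final 1.0 nM, Tris-HCl 50 mM pH 7.4 with 10 mM MgCl2, 1 h at 25 °C; nonspecific with 10 μM NECA; filtration and scintillation counting; percent displacement at single 10 μM test concentration.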

T4 sequence (P29274 whole entry): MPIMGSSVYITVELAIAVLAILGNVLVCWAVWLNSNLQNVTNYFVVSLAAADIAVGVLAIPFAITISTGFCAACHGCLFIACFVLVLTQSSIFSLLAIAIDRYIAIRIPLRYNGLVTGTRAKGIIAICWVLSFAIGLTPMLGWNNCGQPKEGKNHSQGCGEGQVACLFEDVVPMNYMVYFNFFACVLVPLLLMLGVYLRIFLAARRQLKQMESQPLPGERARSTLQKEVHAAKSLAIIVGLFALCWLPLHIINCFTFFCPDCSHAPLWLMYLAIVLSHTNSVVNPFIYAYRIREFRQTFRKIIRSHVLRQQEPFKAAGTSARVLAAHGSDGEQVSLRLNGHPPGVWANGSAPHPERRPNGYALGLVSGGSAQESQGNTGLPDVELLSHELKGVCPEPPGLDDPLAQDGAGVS

Ki (Adenosine receptor A1) [nM] | EC50 (Adenosine receptor A2b) [nM] | Activity [1] | Activity (Adenosine receptor A2a [2]) [%] | Ki (Adenosine receptor A2a [3]) [nM] | Activity [4] [%] | SMILES
420 | 965 | -0.838 | 46 | – | – | O=C(COc1ccc(Nc2nc(OCCc3c[nH]c4cc(Br)ccc34)nc3c2ncn3[C@@H]2O[C@H](CO)[C@@H](O)[C@H]2O)cc1)N1CCCC1
370 | 143 | -0.0092 | – | 1150 | – | O=C(COc1ccc(Nc2nc(OCCc3c[nH]c4cc(Br)ccc34)nc3c2ncn3[C@@H]2O[C@H](CO)[C@@H](O)[C@H]2O)cc1)Nc1ccccc1
350 | 174 | -0.0944 | – | 2050 | – | NNc1nc(OCCc2c[nH]c3cc(Br)ccc23)nc2c1ncn2[C@@H]1O[C@H](CO)[C@@H](O)[C@H]1O
– | 289 | -0.315 | 40 | – | 29 | O=C(NNc1nc(OCCc2c[nH]c3cc(Br)ccc23)nc2c1ncn2[C@@H]1O[C@H](CO)[C@@H](O)[C@H]1O)c1ccco1
